One assay relates to KB. Description: Cytotoxicity against human KB cells by resazurin microplate assay. Type of assay: functional, cell-based. In a few lines:
(§1)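 Resazurin microplate assay on human tumour cell lines: KB (oral epidermoid carcinoma), MCF-7 (breast cancer) and NCI-H187 (small-cell lung cancer).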
(In general: Alamar Blue is a resazurin reagent that responds to reducing activity.)

The subject of another assay is Vero. As to the kind of experiment: Cytotoxicity against african green monkey Vero cells after 8 days by green fluorescent protein microplate assay. Type of assay: cell-based. Particulars: Chlorocebus sabaeus, 192 h. In a few lines:
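Vero cells (African green monkey kidney fibroblasts); cytotoxicity read by green fluorescent protein microplate assay (GFPMA).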

For a further assay, the system named is NCI-H187. As to the kind of experiment: Cytotoxicity against human NCI-H187 cells by resazurin microplate assay. Type of assay: functional, cell-based. In a few lines: as §1
The next assay concerns MCF7. As to the kind of experiment: Cytotoxicity against human MCF7 cells by resazurin microplate assay. The format is functional, cell-based. In a few lines:
as §1

For assay [1], the system named is Mycobacterium tuberculosis. As to the kind of experiment: Antituberculosis activity against Mycobacterium tuberculosis H37Ra. Type of assay: functional, organism-based.
The next assay concerns Pyricularia grisea. As to the kind of experiment: Antifungal activity against Magnaporthe grisea. Type of assay: functional, organism-based.
Another assay relates to Plasmodium falciparum. Description: Antimalarial activity against Plasmodium falciparum K1. Type of assay: functional, organism-based.
For a further assay, the system named is Candida albicans. Description: Antifungal activity against Candida albicans. The format is functional, organism-based.

Activity calls are given as the source filed them. The calls are words filed in the database; no cut-off is given here.

On to `C=C1CCC(=O)[C@@]2(C)CC[C@H](C(C)(C)O)C[C@H]12`, for which the IC50 with KB is 32 µM; with Vero, 32 µM; in the assay with NCI-H187, 11 µM; with MCF7 it was 20 µM. Besides, the result (in assay [1]; with Pyricularia grisea; in the assay on Plasmodium falciparum; in the assay on Candida albicans) was inactive.

Turning to `C=C1CC[C@H](O)[C@@]2(C)CC[C@H](C(C)(C)O)C[C@H]12`, the IC50 in the assay on KB, with Vero, in the assay with NCI-H187 and in the assay on MCF7 was over 210 µM in each case. The result (in assay [1]; in the assay on Pyricularia grisea; in the assay with Plasmodium falciparum; in the assay with Candida albicans) was inactive.

As to `COc1cccc2c1C(=O)c1c(O)c3c(c(O)c1C2=O)C[C@@](O)(C(=O)CO)C[C@@H]3O[C@H]1C[C@H](N)[C@H](O)[C@H](C)O1` [DOXORUBICIN], the results for the IC50 with KB and in the assay on NCI-H187 were 0.28 µM and 0.25 µM, respectively.

As for `Cc1c2ccncc2c(C)c2c1[nH]c1ccccc12` [ELLIPTECINE], the IC50 in the assay with KB came to 2.5 µM; with Vero, 5.5 µM; in the assay on NCI-H187, 3.6 µM.

In the case of `O=C/C=C/C=C1/C(=O)O[C@H](/C=C/CO)[C@H]1O` [EUTYPELLIN A], the concentration for half-maximal inhibition (IC50) in the assay with KB was determined as 38 µM; in the assay with Vero, 88 µM; in the assay with NCI-H187, 12 µM; in the assay on MCF7, 84 µM. The result (in assay [1]; in the assay on Pyricularia grisea; with Plasmodium falciparum; in the assay with Candida albicans) was inactive.

For the compound `O=C1O[C@H](/C=C/CO)[C@@H](O)/C1=C\C=C\CO` [EUTYPELLIN B], the half-maximal inhibitory concentration (IC50) is 144 µM in the assay with KB, over 221 µM with Vero, 206 µM in the assay on NCI-H187 and over 221 µM in the assay with MCF7. The result (in assay [1]; with Pyricularia grisea; in the assay on Plasmodium falciparum; with Candida albicans) was inactive.

One may read the IC50 as the concentration that inhibits the measured activity by half.

The record behind these values is ChEMBL document CHEMBL1154263, “Gamma-lactones and ent-eudesmane sesquiterpenes from the endophytic fungus Eutypella sp. BCC 13199” (J Nat Prod, 2009).
